Experimental findings from ChEMBL document CHEMBL1144103, “Biologically active secondary metabolites from fungi. 12.(1) oidiolactones A-F, labdane diterpene derivatives isolated from oidiodendron truncata” (1999) are described below.

The structures appear in SMILES notation.

Holding throughout (assay type): functional
The subject of experiment [1] is Microbotryum violaceum. The experiment can be described thus: Antifungal activity against Ustilago violacea at 10 mg/mL by agar diffusion test. As to conditions: read-out: IZ. The gist of the method: (§1)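 Agar diffusion test. Activity is scored on a 1-4 scale by the radius of the inhibition zone: 1-10 mm = 1, 10-20 mm = 2, 20-30 mm = 3, 30-40 mm = 4.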
Experiment [2] concerns Escherichia coli. Nature of the experiment: Antibacterial activity against Escherichia coli at 10 mg/mL by agar diffusion test. As to conditions: read-out: IZ. The method in brief: as §1
In general terms: In agar diffusion tests the substance spreads into inoculated agar from a disc or well.

Experiment [3] deals with Priestia megaterium. The experiment can be described thus: Antibacterial activity against Bacillus megaterium at 10 mg/mL by agar diffusion test. As to conditions: read-out: IZ. The method in brief: as §1
The subject of experiment [4] is Aspergillus pseudoglaucus. The experiment can be described thus: Antifungal activity against Eurotium repens at 10 mg/mL by agar diffusion test. As to conditions: read-out: IZ. The gist of the method: as §1
The test system of experiment [5] is Mycotypha microspora. The experiment can be described thus: Antifungal activity against Mycotypha microspora at 10 mg/mL by agar diffusion test. As to conditions: read-out: IZ. The method in brief: as §1
Experiment [6] has as its system [Chlorella] fusca. Nature of the experiment: Herbicidal activity against Chlorella fusca at 10 mg/mL by agar diffusion test. As to conditions: Scenedesmus fuscus; read-out: IZ. The gist of the method:
as §1

Experiment [7] has as its system Lemna minor. Nature of the experiment: Herbicidal activity against Lemna minor assessed as growth inhibition at 10 mg/mL after 1 and 6 days relative to control. The method in brief:
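Lemna minor growth inhibition. 10 mg of sample is dissolved in 0.05 mL MeOH plus 0.05 mL acetone and added to 10 mL test medium (growth medium without sucrose) in 5 cm Petri dishes, each holding 15 plants. Plants are scored after 1 and 6 days.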

Experiment [8] has as its system Lepidium sativum. Nature of the experiment: Herbicidal activity against Lepidium sativum assessed as growth inhibition at 10 mg/mL relative to control.

`C[C@@]12CCC[C@]3(C)C4=CC(=O)O[C@@H](O)[C@]45O[C@@H]5[C@@H](OC1=O)[C@@H]23` [OIDIOLACTONE D]: the zone of inhibition at 10000 µg/mL in experiment [1] came to 1 mm; in experiment [2] it was 0 mm; in experiment [3] it was 0 mm; in experiment [4], 1 mm; in experiment [5] it was 1 mm; in experiment [6] it was 1 mm.
For the compound `C[C@]12CCC[C@](C)(C(=O)O)[C@@H]1C=C[C@]1(O)COC(=O)C[C@H]21` [OIDIOLACTONE E], the zone of inhibition at 10000 µg/mL in experiment [1] was determined as 1 mm; in experiment [2], 0 mm; in experiment [3] it was 0 mm; in experiment [4], 1 mm; in experiment [5], 0 mm; in experiment [6] it was 1 mm.
The term inhibition denotes the change of the read-out against control, counted positive when it falls. Consider `CO[C@H]1OC(=O)C=C2[C@@]13O[C@@H]3[C@H]1OC(=O)[C@@]3(C)CCC[C@@]2(C)[C@@H]13`, for which the zone of inhibition at 10000 µg/mL in experiment [1] is 10 mm; in experiment [2] it was 0 mm; in experiment [3] it was 1 mm; in experiment [4], 1 mm; in experiment [5] it was 1 mm; in experiment [6], 10 mm. The inhibition at 10000 µg/mL in experiment [7] was more than 90%; in experiment [8] it was 100%.
`CO[C@H]1OC(=O)C=C2C1=C[C@H]1OC(=O)[C@@]3(C)CCC[C@@]2(C)[C@@H]13`: the zone of inhibition at 10000 µg/mL in experiment [1] worked out at 30 mm; in experiment [3] it was 1 mm; in experiment [6], 20 mm.
